Assay results as given in ChEMBL document CHEMBL1123823, “[1-Desamino, 7-lysine, 8-arginine]vasotocin: attachment of reporter groups and affinity ligands through the lysine side chain” (J Med Chem, 1987).
Where a SMILES comes first, the peptide text is derived from it. Bridges are numbered along the chain shown (N, C = ends). [ ]: non-standard residue; d: D form. The star is where a group is joined. Benzoyl(4-N3) = [N-]=[N+]=Nc1ccc(C(=O)*)cc1; Mpa = O=C(O)CCS

How the values were obtained:
[1] = system: Rattus norvegicus; assay: Antidiuretic activity was determined in water loaded, ethanol-anesthetized rats.; format: functional, Urine
[2] = Toad bladder hydroosmotic activity was determined; format: functional; conditions: read-out: ED50 (the source's name)
Outline: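 Osmometric measurement of bladder water permeability. Bladders were suspended in humidified air, and paper disks holding 8 μL of hypertonic Ringer's, with or without peptide at various concentrations, were placed on the outer surface of the bladder wall. The Ringer's contained NaCl 110, KCl 3.5, CaCl₂ 1, MgCl₂ 1, glucose 5.5 and Tris-HCl 10 mmol/L, pH 7.5, 236 mOsm/kg H₂O. Dose-response curves were constructed.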

[3] = system: Rattus norvegicus; assay: (§1) Pressor activity was determined in urethane-anesthetized, phenoxybenzamine treated rats.; format: functional, organism-based; conditions: read-out: pA2 (converted)
[4] = system: Rattus norvegicus; assay: as §1; format: functional

Row | Structure (SMILES) | Antidiuretic activity [1] | EC50 [2] | Kb [3] | Pressor activity [4]
1 | CC[C@H](C)[C@@H]1NC(=O)[C@H](Cc2ccc(O)cc2)NC(=O)CCSSC[C@@H](C(=O)N[C@@H](CCCCNC(=O)c2ccc(N=[N+]=[N-])cc2)C(=O)N[C@@H](CCCN=C(N)N)C(=O)NCC(N)=O)NC(=O)[C@H](CC(N)=O)NC(=O)[C@H](CCC(N)=O)NC1=O ([Mpa]YIQNCK(Benzoyl(4-N3))RG-NH2; disulfide 1-6) [listing 1 of 2 here] | 19.7 U/mg |  |  | 
2 | N=C(N)NCCC[C@H](NC(=O)[C@@H]1CCCN1C(=O)[C@@H]1CSSC[C@H](N)C(=O)N[C@@H](Cc2ccc(O)cc2)C(=O)N[C@@H](Cc2ccccc2)C(=O)N[C@@H](CCC(N)=O)C(=O)N[C@@H](CC(N)=O)C(=O)N1)C(=O)NCC(N)=O [VASOPRESSIN] |  | 9.5 nM |  | 
3 | CC[C@H](C)[C@@H]1NC(=O)[C@H](Cc2ccc(O)cc2)NC(=O)CCSSC[C@@H](C(=O)N[C@@H](CCCCNC(=O)c2ccc(N=[N+]=[N-])cc2)C(=O)N[C@@H](CCCN=C(N)N)C(=O)NCC(N)=O)NC(=O)[C@H](CC(N)=O)NC(=O)[C@H](CCC(N)=O)NC1=O ([Mpa]YIQNCK(Benzoyl(4-N3))RG-NH2; disulfide 1-6) [listing 2 of 2 here] |  |  | 251 nM | 
4 | CC[C@H](C)[C@@H]1NC(=O)[C@H](Cc2ccc(O)cc2)NC(=O)CCSSC[C@@H](C(=O)N2CCC[C@H]2C(=O)N[C@@H](CCCN=C(N)N)C(=O)NCC(N)=O)NC(=O)[C@H](CC(N)=O)NC(=O)[C@H](CCC(N)=O)NC1=O ([Mpa]YIQNCPRG-NH2; disulfide 1-6) | 890 U/mg |  |  | 256 U/mg
5 | CC[C@H](C)[C@@H]1NC(=O)[C@H](Cc2ccc(O)cc2)NC(=O)[C@@H](N)CSSC[C@@H](C(=O)N2CCC[C@H]2C(=O)N[C@@H](CCCN=C(N)N)C(=O)NCC(N)=O)NC(=O)[C@H](CC(N)=O)NC(=O)[C@H](CCC(N)=O)NC1=O [VASOTOCIN] (H-CYIQNCPRG-NH2; disulfide 1-6) | 231 U/mg |  |  | 160 U/mg
6 | CC[C@H](C)[C@@H]1NC(=O)[C@H](Cc2ccc(O)cc2)NC(=O)CCSSC[C@@H](C(=O)N[C@@H](CCCCN)C(=O)N[C@@H](CCCN=C(N)N)C(=O)NCC(N)=O)NC(=O)[C@H](CC(N)=O)NC(=O)[C@H](CCC(N)=O)NC1=O ([Mpa]YIQNCKRG-NH2; disulfide 1-6) | 29 U/mg | 22 nM |  | 0 U/mg
7 | CC[C@H](C)[C@@H]1NC(=O)[C@@H](Cc2ccc(O)cc2)NC(=O)CCSSC[C@@H](C(=O)N[C@H](CCCCNC(=O)CCCCC2SCC3NC(=O)NC32)C(=O)N[C@@H](CCCN=C(N)N)C(=O)NCC(N)=O)NC(=O)[C@H](CC(N)=O)NC(=O)[C@@H](CCC(N)=O)NC1=O (stereo partly drawn) | 4.3 U/mg | 210 nM |  | 0 U/mg
